From ChEMBL document CHEMBL4325899, “Synthesis and photocytotoxic activity of [1,2,3]triazolo[4,5-h][1,6]naphthyridines and [1,3]oxazolo[5,4-h][1,6]naphthyridines” (Eur J Med Chem, 2019)

What was measured:
HT-29 [1] = experiment: Phototoxicity against human HT-29 cells preincubated for 5 mins followed by compound washout and subsequent UV irradiation at 1.5 J/cm2 for 5 mins measured after 72 hrs by MTT assay; type: functional, cell-based; details: HT-29, light or radiation study
Summary of the method: (§1)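 Compounds were diluted in DMSO (0.5% final), applied in triplicate for 5 min, then washed out with PBS. After medium removal, cells were irradiated on ice for 5 min at 365 nm (1.5 J/cm²) and then kept 72 h at 37 °C. Viability was read by MTT at 540 nm and expressed relative to 0.5% DMSO controls given the same treatment. EC50 is the concentration killing 50%, as the mean ± SD of at least three experiments.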

A-375 [2] = experiment: Phototoxicity index, ratio of CC50 for human A375 cells to EC50 for human A375 cells under UV irradiation at 1.5 J/cm2
[3] = Dark toxicity against human MCF7 cells preincubated for 5 mins followed by compound washout and measured after 72 hrs by MTT assay; type: cell-based
Summary of the method: (§2)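 Cells were plated and allowed to attach overnight. Compounds were diluted in DMSO (0.5% final), with each concentration in triplicate, and applied for 5 min. Cells were then washed in PBS and given fresh medium. Without irradiation, cells were held 72 h at up to 50 μM. MTT (5 mg/mL stock) was added for 4 h, crystals were dissolved in SDS/HCl overnight, and absorbance was read at 540 nm. CC50 is the concentration killing 50% of cells, taken as the mean of at least three experiments.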

[4] = Selectivity index, ratio of EC50 for human MCF10A cells under UV irradiation at 1.5 J/cm2 to EC50 for human HT-29 cells under UV irradiation at 1.5 J/cm2; type: toxicity; details: MCF10A cells versus HT-29 cells, read-out: Ratio EC50
Summary of the method: (§3)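 SI is the EC50 under irradiation in non-tumor MCF10A cells divided by the EC50 under irradiation in the tumor line. Both were MTT read-outs 72 h after 1.5 J/cm² at 365 nm.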

[5] = Dark toxicity against human A375 cells preincubated for 5 mins followed by compound washout and measured after 72 hrs by MTT assay; type: cell-based, A-375; summary of the method: as §2
[6] = Selectivity index, ratio of EC50 for human MCF10A cells under UV irradiation at 1.5 J/cm2 to EC50 for human A375 cells under UV irradiation at 1.5 J/cm2; type: toxicity; details: MCF10A cells versus A375 cells, read-out: Ratio EC50; summary of the method: as §3
MCF7 [7] = experiment: Phototoxicity against human MCF7 cells preincubated for 5 mins followed by compound washout and subsequent UV irradiation at 1.5 J/cm2 for 5 mins measured after 72 hrs by MTT assay; type: functional, cell-based; details: MCF7, light or radiation study; summary of the method: as §1
MCF-10A = experiment: Phototoxicity against human MCF10A cells preincubated for 5 mins followed by compound washout and subsequent UV irradiation at 1.5 J/cm2 for 5 mins measured after 72 hrs by MTT assay; type: cell-based; details: light or radiation study; summary of the method: as §1
[8] = Dark toxicity against human MCF10A cells preincubated for 5 mins followed by compound washout and measured after 72 hrs by MTT assay; type: cell-based, MCF-10A; summary of the method: as §2
[9] = Selectivity index, ratio of EC50 for human MCF10A cells under UV irradiation at 1.5 J/cm2 to EC50 for human MCF7 cells under UV irradiation at 1.5 J/cm2; type: toxicity; details: MCF10A cells versus MCF7 cells, read-out: Ratio EC50; summary of the method: as §3
[10] = Solubility of the compound in DMSO; type: physicochemical
A-375 [11] = experiment: Phototoxicity against human A375 cells preincubated for 5 mins followed by compound washout and subsequent UV irradiation at 1.5 J/cm2 for 5 mins measured after 72 hrs by MTT assay; type: functional, cell-based; details: A-375, light or radiation study; summary of the method: as §1
[12] = Dark toxicity against human HT-29 cells preincubated for 5 mins followed by compound washout and measured after 72 hrs by MTT assay; type: cell-based; summary of the method: as §2
HT-29 [13] = experiment: Phototoxicity index, ratio of CC50 for human HT-29 cells to EC50 for human HT-29 cells under UV irradiation at 1.5 J/cm2
[14] = Phototoxicity index, ratio of CC50 for human MCF10A cells to EC50 for human MCF10A cells under UV irradiation at 1.5 J/cm2; type: cell-based, MCF-10A; details: read-out: Ratio CC50/EC50
MCF7 [15] = experiment: Phototoxicity index, ratio of CC50 for human MCF7 cells to EC50 for human MCF7 cells under UV irradiation at 1.5 J/cm2

SMILES | EC50 (HT-29 [1]) [µM] | Ratio CC50/EC50 (A-375 [2]) | CC50 at 72 h [3] [µM] | selectivity ratio [4] | CC50 at 72 h [5] [µM] | selectivity ratio [6] | EC50 (MCF7 [7]) [µM] | EC50 (MCF-10A) [µM] | CC50 at 72 h [8] [µM] | selectivity ratio [9] | solubility [10] | EC50 (A-375 [11]) [µM] | CC50 at 72 h [12] [µM] | Ratio CC50/EC50 (HT-29 [13]) | selectivity ratio [14] | Ratio CC50/EC50 (MCF7 [15])
COc1ccc(-n2nnc3c4nc(-c5ccccc5OC)ccc4c(C)nc32)cc1 | > 50 | >46 | > 50 | > 1 | > 50 | 46 | > 50 | > 50 | > 50 | > 1 | Soluble | 1.09 | > 50 | – | – | –
COc1cc(-n2nnc3c4nc(-c5ccccc5)ccc4c(C)nc32)cc(OC)c1OC | > 50 | – | > 50 | – | > 50 | – | > 50 | > 50 | > 50 | – | Soluble | > 50 | > 50 | – | – | –
Cc1nc2c(nnn2-c2ccccc2)c2[nH]c(=O)ccc12 | > 50 | – | > 50 | – | > 50 | – | > 50 | > 50 | > 50 | – | Soluble | > 50 | > 50 | – | – | –
COc1ccc(-c2nc3c(nc(C)c4ccc(C)nc43)o2)cc1 | 4.28 | – | > 50 | > 12 | > 50 | – | > 50 | > 50 | > 50 | – | Soluble | > 50 | > 50 | >12 | – | –
COc1ccc(-c2ccc3c(C)nc4oc(-c5cc(OC)c(OC)c(OC)c5)nc4c3n2)cc1 | – | – | – | – | – | – | – | – | – | – | Insoluble | – | – | – | – | –
COc1cc(-c2nc3c(nc(C)c4ccc(-c5ccccc5)nc43)o2)cc(OC)c1OC | 0.62 | >35 | > 50 | 7 | > 50 | 3 | 5.94 | 4.38 | > 50 | 0.737 | Soluble | 1.44 | > 50 | >81 | > 11 | >8
COc1ccc(-c2nc3c(nc(C)c4ccc(-c5ccccc5OC)nc43)o2)cc1 | – | – | – | – | – | – | – | – | – | – | Insoluble | – | – | – | – | –
COc1cc(-n2nnc3c4[nH]c(=O)ccc4c(C)nc32)cc(OC)c1OC | – | – | – | – | – | – | – | – | – | – | Insoluble | – | – | – | – | –
COc1ccccc1-c1ccc2c(C)nc3c(nnn3-c3cc(OC)c(OC)c(OC)c3)c2n1 | > 50 | – | > 50 | – | > 50 | – | > 50 | > 50 | > 50 | – | Soluble | > 50 | > 50 | – | – | –
COc1ccccc1-c1ccc2c(C)nc3oc(-c4cc(OC)c(OC)c(OC)c4)nc3c2n1 | 0.197 | >65 | > 50 | 9 | > 50 | 2 | 3.53 | 1.86 | > 50 | 0.527 | Soluble | 0.764 | > 50 | >254 | > 27 | >14
COc1ccc(-c2ccc3c(C)nc4c(nnn4-c4cc(OC)c(OC)c(OC)c4)c3n2)cc1 | – | – | – | – | – | – | – | – | – | – | Insoluble | – | – | – | – | –
Cc1nc2c(nnn2-c2ccccc2)c2nc(-c3ccccc3)ccc12 | > 50 | – | > 50 | – | > 50 | – | > 50 | > 50 | > 50 | – | Soluble | > 50 | > 50 | – | – | –
COc1cc(-c2nc3c(nc(C)c4ccc(C)nc43)o2)cc(OC)c1OC | > 50 | – | > 50 | – | > 50 | – | > 50 | > 50 | > 50 | – | Soluble | > 50 | > 50 | – | – | –
COc1cc(-n2nnc3c4nc(C)ccc4c(C)nc32)cc(OC)c1OC | – | – | – | – | – | – | – | – | – | – | Insoluble | – | – | – | – | –
COc1ccc(-n2nnc3c4[nH]c(=O)ccc4c(C)nc32)cc1 | > 50 | – | > 50 | – | > 50 | – | > 50 | > 50 | > 50 | – | Soluble | > 50 | > 50 | – | – | –
Cc1ccc2c(C)nc3c(nnn3-c3ccccc3)c2n1 | > 50 | – | > 50 | – | > 50 | – | > 50 | > 50 | > 50 | – | Soluble | > 50 | > 50 | – | – | –
COc1ccccc1-c1ccc2c(C)nc3c(nnn3-c3ccccc3)c2n1 | – | – | – | – | – | – | – | – | – | – | Insoluble | – | – | – | – | –
COc1cc(-c2nc3c(nc(C)c4ccc(=O)[nH]c43)o2)cc(OC)c1OC | – | – | – | – | – | – | – | – | – | – | Insoluble | – | – | – | – | –
COc1ccc(-c2ccc3c(C)nc4c(nnn4-c4ccccc4)c3n2)cc1 | 0.099 | >5 | > 50 | 1.01 | > 50 | 0.009 | 34 | 0.099 | > 50 | 0.003 | Soluble | 10.1 | > 50 | >508 | > 505 | >1.5
Cc1nc2oc(-c3ccccc3)nc2c2[nH]c(=O)ccc12 | > 50 | >34 | > 50 | – | > 50 | 34 | > 50 | > 50 | > 50 | – | Soluble | 1.49 | > 50 | – | – | –
COc1ccc(-c2ccc3c(C)nc4c(nnn4-c4ccc(OC)cc4)c3n2)cc1 | 1.74 | >57 | > 50 | > 29 | > 50 | 57 | > 50 | > 50 | > 50 | > 1 | Soluble | 0.875 | > 50 | >29 | – | –
Cc1ccc2c(C)nc3oc(-c4ccccc4)nc3c2n1 | 6.59 | – | > 50 | > 8 | > 50 | – | > 50 | > 50 | > 50 | – | Soluble | > 50 | > 50 | >8 | – | –
COc1ccc(-c2ccc3c(C)nc4oc(-c5ccccc5)nc4c3n2)cc1 | – | – | – | – | – | – | – | – | – | – | Insoluble | – | – | – | – | –
Cc1nc2oc(-c3ccccc3)nc2c2nc(-c3ccccc3)ccc12 | – | – | – | – | – | – | – | – | – | – | Insoluble | – | – | – | – | –
COc1ccc(-c2nc3c(nc(C)c4ccc(=O)[nH]c43)o2)cc1 | – | – | – | – | – | – | – | – | – | – | Insoluble | – | – | – | – | –
COc1ccc(-c2ccc3c(C)nc4oc(-c5ccc(OC)cc5)nc4c3n2)cc1 | – | – | – | – | – | – | – | – | – | – | Insoluble | – | – | – | – | –
COc1ccc(-n2nnc3c4nc(-c5ccccc5)ccc4c(C)nc32)cc1 | – | – | – | – | – | – | – | – | – | – | Insoluble | – | – | – | – | –
